TAAR1 agonist: human TAAR1 agonism | Q96RJ0 | CHO RD-HGA16 TAAR1, Fluo-8 calcium fluorescence; vehicle wells 0%, saturating PEA agonist 100% | activation, % at 3 µM | 360,000 compounds, 0.99% hits | AID 624467;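 active = activation above the mean activation of all test compounds in the run plus 3 SD, cut at about 38% in these data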
Target sequence (Q96RJ0 whole entry, looked up): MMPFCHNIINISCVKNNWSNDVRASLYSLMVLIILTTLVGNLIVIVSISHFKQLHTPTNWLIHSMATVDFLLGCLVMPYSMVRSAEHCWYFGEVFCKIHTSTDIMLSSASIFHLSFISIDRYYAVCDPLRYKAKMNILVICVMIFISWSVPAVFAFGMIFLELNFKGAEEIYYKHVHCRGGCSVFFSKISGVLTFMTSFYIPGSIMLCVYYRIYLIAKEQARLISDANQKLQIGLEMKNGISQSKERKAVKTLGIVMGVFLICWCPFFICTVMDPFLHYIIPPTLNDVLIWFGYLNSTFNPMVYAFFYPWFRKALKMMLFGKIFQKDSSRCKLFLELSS
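test system = CHO RD-HGA16 cells carrying human TAAR1 plus Gα16 | schedule = 17-24 h seeding, 75 min 37 °C dye, 30 min RT | compound dosing = 3 µM single concentration | control set = DMSO and PEA EC100 | replicates = n 1 | signal = Fluo-8 fluorescence, 5 s baseline then 140 s kinetic read | measure = percent activation vs PEA EC100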
OX1R antag-1: antagonists of human orexin 1 receptor (OX1R); 330,000 compounds, 1.8% hits; inhibition, % at 6.6 µM; OX1R-expressing cells, FRET antagonist read-out; AID 485270; O43613; in the data active = inhibition mostly above about 38%, no sharp cut-off; inactive = mostly below about 40%;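 note: 0% = agonist challenge alone and 100% = reference antagonist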
CHO parental Ca: counter-screen: ATP calcium response change in parental CHO cells; inhibition, % at 5.6 µM; 330,000 compounds, 0.63% hits; parental CHO-K1, ATP-induced calcium, Fluo-8 fluorescence;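 active = inhibition above that plate's mean sample inhibition plus 3 SD, cut at about 26% in these data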;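 note: 0% = ATP-challenged DMSO wells and 100% = DMSO wells without ATP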
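Material – parental CHO cells · Reagent – ATP stimulus · Compound – single nominal dose of 5.6 µM per compound · Detection – Fluo-8 fluorescence · Read-out basis – percent inhibition of calcium signal · Controls – ATP-challenged DMSO wells low, unchallenged DMSO wells high · Repeats – no replicates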
TAAR1 antag: antagonists of human TAAR1; Q96RJ0; CHO RD-HGA16 TAAR1, Fluo-8 calcium fluorescence, antagonist; inhibition, % at 3 µM; 360,000 compounds, 1.5% hits;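 active = inhibition above a per-plate cutoff, the mean inhibition of test compounds on that plate plus 3 SD, cut at about 49% in these data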;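 note: 0% = DMSO plus EC80 beta-PEA response and 100% = DMSO alone without agonist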
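System: CHO RD-HGA16 cells bearing hTAAR1. Reagent: EC80 β-phenethylamine stimulus. Schedule: seeding 17-24 h prior, 75-min 37 °C, 30-min RT dye loading. Signal: Fluo-8 intracellular calcium dye fluorescence, real-time kinetic reads. Read-out: % inhibition from peak post-agonist over basal fluorescence ratio. Benchmarks: vehicle wells and EC80 agonist wells. Replicates: n of 1.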
GPR7 antagonist: blocks human GPR7 receptor signaling | P48145 | GPR7-expressing cells, fluorescence antagonist assay | inhibition, % at 4.4 µM | 290,000 compounds, 1.1% hits | AID 1861; in the data active = inhibition above about 16%, passing the limit was not always enough;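 note: cells stimulated with the agonist NPW; 0% = agonist with vehicle and 100% = vehicle without agonist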
Target sequence (P48145 whole entry, looked up): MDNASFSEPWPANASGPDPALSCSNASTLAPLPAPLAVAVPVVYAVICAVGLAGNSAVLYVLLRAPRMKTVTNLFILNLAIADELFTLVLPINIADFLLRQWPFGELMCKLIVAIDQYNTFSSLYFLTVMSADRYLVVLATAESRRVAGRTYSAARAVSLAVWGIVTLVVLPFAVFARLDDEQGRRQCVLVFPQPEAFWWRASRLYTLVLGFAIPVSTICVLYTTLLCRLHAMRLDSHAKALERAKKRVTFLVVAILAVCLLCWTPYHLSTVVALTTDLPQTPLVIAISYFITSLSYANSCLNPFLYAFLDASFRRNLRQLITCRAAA
OX1R antag-2: human HCRTR1 antagonism; AID 434989; CHO/OX1R cells, Fluo-8 calcium fluorescence, orexin A; inhibition, % at 5 µM; 330,000 compounds, 0.43% hits; O43613;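 active = inhibition above its plate's threshold, mean inhibition of all tested compounds on the plate plus 3 SD, cut at about 37% in these data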;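 note: 0% = orexin A challenge wells and 100% = SB-334867-A antagonist wells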
TAAR1 nonsel count: counter-screen for TAAR1 antagonists: nonselective antagonists; counterscreen cell line, calcium fluorescence, antagonist mode; shares compounds with TAAR1 antag; 2,400 compounds, 77% hits; AID 651780; inhibition, % at 3 µM; in the data active = inhibition above about 22%;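 note: CHO-Ga16 host cells stimulated with ATP at an EC80 level; 0% = agonist EC80 plus vehicle and 100% = vehicle without agonist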
TAAR1 antag conf: human TAAR1 antagonism, confirmed. shares compounds with TAAR1 antag. TAAR1-expressing cells, fluorescence antagonist read-out. inhibition, % at 3 µM. 2,400 compounds, 40% hits; in the data active = inhibition above about 49%;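 note: CHO-Ga16 host cells challenged with agonist PEA near its EC80; 0% = agonist at EC80 plus vehicle and 100% = vehicle with no agonist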
Ga16 nonsel ag: nonselective Ga16 agonism, counter-screen; Ga16-expressing cells, calcium fluorescence, agonist counterscreen; activation, % at 3 µM; shares compounds with TAAR1 antag; 2,400 compounds, 18% hits; in the data active = activation above about 12%;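 note: 0% = vehicle wells and 100% = saturating stimulus response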
TAAR1 ag count: activates human TAAR1 in antagonist counter-screen | AID 651955 | activation, % at 3 µM | shares compounds with TAAR1 antag | hTAAR1 cell line, fluorescence activation, agonist mode | 2,400 compounds, 2% hits; in the data active = activation above about 37%;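 note: CHO cells stably expressing TAAR1 with calcium dye readout; 0% = DMSO vehicle and 100% = full agonist response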
The depositor's hits bear a star; x = no result given; ! = not confirmed by another sample. Rows were chosen to be rich in hits. Some 4.6% of all compounds tested hit in one or more screens of this group.

SMILES	TAAR1 agonist	OX1R antag-1	CHO parental Ca	TAAR1 antag	GPR7 antagonist	OX1R antag-2	TAAR1 nonsel count	TAAR1 antag conf	Ga16 nonsel ag	TAAR1 ag count
CN(CC(=O)Nc1ccc(Cl)cc1)C(=O)c1cc(-c2cccs2)nn1-c1ccccc1	3	14	-34	66*	x	-34	25*	42	6	4
O=[N+]([O-])c1ccccc1N(S(=O)(=O)c1ccccc1)S(=O)(=O)c1ccccc1	3	x	x	72*	x	x	24*	50*	3	3
CCNC(=O)C(=O)Nc1ccc2c(c1)N(S(=O)(=O)c1cccs1)CCC2	1	18	-12	-7	x	-17	x	x	x	x
CCOC(=O)c1c(C)[nH]c(C)c1C(=O)CSc1nc2ccccc2c(=O)n1-c1ccccc1C	14	26	-35	57*	-8	-35	26*	47	7	14
CCc1cccc(NC(=O)CCC(=O)N2CCSc3ccccc32)c1	8	17	-4	60*	-8	3	21	40	6	10
CCc1ccc([C@H]2C[C@H]3[C@H]4C(=O)N(c5ccccc5)C(=O)[C@H]4CC(=O)[C@@H]3CN2S(=O)(=O)c2ccc(C)cc2)cc1	2	x	x	-4	x	x	x	x	x	x
Cc1ccc(C(=O)NCC(=O)OCC(=O)c2ccc3c(c2)NC(=O)CO3)cc1C	2	26	-3	-5	-8	7	x	x	x	x
COc1cccc(-c2nn(-c3ccccc3)cc2C(=O)Nc2nccs2)c1	8	60	-13	65*	-6	-15	20	49*	4	4
CCCCNc1c(-c2ccc(-c3cccc(Cl)c3)cc2)nc2ccccn12	6	33	27	65*!	x	-1	31*	27	19*	14
C[C@H](NC(=O)c1nc[nH]c1C(=O)NCCCCCNC(=O)OC(C)(C)C)C(=O)OC(C)(C)C	18	34	-4	61*	-3	-22	31*	45	9	5
CC(=O)c1ccc(OCC(=O)Nc2ccc3c(c2)CCC3)cc1	0	33	-13	84*	-2	-19	1	-1	9	13
CCOc1cc(NC(=S)NC)c(OCC)cc1NC(=O)c1cccs1	11	13	-18	54*	0	-27	4	6	0	1
Cc1ccccc1C(=O)Nc1ccc(C(=O)N/N=C/c2ccc(F)cc2)cc1	12	8	12	34	5	-4	x	x	x	x
COc1cc(/C=C2\SC(=S)N(CCCCC(=O)O)C2=O)ccc1OS(=O)(=O)c1ccc(C)cc1	12	22	21	65*	x	-4	50*	50*	12*	7
Cc1c(C)[n+](=O)c2c(n1[O-])C(Br)CCC2Br (centres undefined)	3	2	-2	3	-13	4	x	x	x	x
O=C(CSc1nc(C2CC2)n(-c2ccccc2)n1)NCc1ccco1	-1	6	-14	-13	x	-9	x	x	x	x
CCC(C)NC(=O)c1ccc2c(c1)S(=O)(=O)c1ccccc1C2=O (centres undefined)	2	x	x	4	-11	x	x	x	x	x
CCc1ccccc1S(=O)(=O)Cc1ccc(C(=O)N2CCN(c3ccccn3)CC2)o1	9	15	-16	51*	-9	-45	25*	32	5	6
CCOC(=O)N/N=C/c1c(C)c(C(=O)c2ccc(F)cc2)n2ccccc12	2	18	-24	68*	-14	-46	22*	44	3	-1
CCOc1ccc(CN(C)C(=O)NNC(=O)c2ccc(C)cc2)cc1OC	0	14	4	-7	0	-10	x	x	x	x
COc1cc2c(cc1CNC[C@H]1O[C@@H](n3cc(C)c(=O)[nH]c3=O)C[C@@H]1O)OCO2	1	x	x	-9	x	x	x	x	x	x
C#CCOCCOCCOCCNc1nc(N2CCOCC2)nc(N2CCN(C(=O)[C@H](C)n3cc(CCC(=O)O)nn3)CC2)n1	12	x	x	107*	x	x	6	2	4	6
CCOC(=O)c1cn(CC(=O)Nc2cccc(F)c2)nn1	4	-4	5	-4	11	-4	x	x	x	x
Cc1ccc(-c2nc3cccnc3o2)cc1NC(=O)COc1ccc(Cl)cc1C	8	13	-20	-1	-11	-20	x	x	x	x
Cc1onc(-c2c(Cl)cccc2Cl)c1C(=O)c1c[nH]c(C(=O)NCC2CCCO2)c1 (centres undefined)	26	22	2	62*	-7	-33	32*	45	11	13
SMILES	TAAR1 agonist	OX1R antag-1	CHO parental Ca	TAAR1 antag	GPR7 antagonist	OX1R antag-2	TAAR1 nonsel count	TAAR1 antag conf	Ga16 nonsel ag	TAAR1 ag count
CC(=O)NC1C(=O)N(CCc2ccccc2)c2ccc(Br)cc21 (centres undefined)	11	x	x	-22	22	x	x	x	x	x
Oc1ccc(Br)cc1CNc1cccc2cccnc12	4	16	-1	-2	3	-8	x	x	x	x
COc1ccc(/C=N\NC(=O)c2cc3c(ccc4ccccc43)o2)cc1O	10	x	x	57*	12	x	40*	55*	13*	12
NC(=O)c1ccsc1NC(=O)COC(=O)CCc1ccccc1	17	x	x	44	x	x	x	x	x	x
CN1CCC(=O)N([C@H](CO)c2ccccc2)CC1	5	19	-3	-13	-5	4	x	x	x	x
COc1cc(C(=O)NCCc2c[nH]c3ccccc23)ccc1OCc1c(C)noc1C	16	13	5	63*	3	-4	31*	48	10	8
COc1ccc(/C=N/Nc2nc(-c3cccnc3)nc3ccccc23)cc1OC	19	24	-16	72*	-6	-22	29*	51*	10	8
Cc1cccnc1Nc1nc(-c2ccc(O)c(O)c2)cs1	-1	13	4	0	2	12	x	x	x	x

Source: PubChem
